Measured values published in ChEMBL document CHEMBL2434820, “Design, synthesis, and biological evaluation of novel 2-ethyl-5-phenylthiazole-4-carboxamide derivatives as protein tyrosine phosphatase 1B inhibitors with improved cellular efficacy” (Eur J Med Chem, 2013).
Blank lines part the entries; values can stand above or below the molecule they belong to. Activity calls are given as the source filed them. The calls are words filed in the database; no cut-off is given here.

What was measured:
[1] = target: T1, Tyrosine-protein phosphatase non-receptor type 1 (Homo sapiens, UniProt P18031); experiment: Inhibition of GST-tagged PTP1B (unknown origin) using pNPP as substrate measured for 2 mins by colorimetric analysis
T1 sequence (P18031 whole entry): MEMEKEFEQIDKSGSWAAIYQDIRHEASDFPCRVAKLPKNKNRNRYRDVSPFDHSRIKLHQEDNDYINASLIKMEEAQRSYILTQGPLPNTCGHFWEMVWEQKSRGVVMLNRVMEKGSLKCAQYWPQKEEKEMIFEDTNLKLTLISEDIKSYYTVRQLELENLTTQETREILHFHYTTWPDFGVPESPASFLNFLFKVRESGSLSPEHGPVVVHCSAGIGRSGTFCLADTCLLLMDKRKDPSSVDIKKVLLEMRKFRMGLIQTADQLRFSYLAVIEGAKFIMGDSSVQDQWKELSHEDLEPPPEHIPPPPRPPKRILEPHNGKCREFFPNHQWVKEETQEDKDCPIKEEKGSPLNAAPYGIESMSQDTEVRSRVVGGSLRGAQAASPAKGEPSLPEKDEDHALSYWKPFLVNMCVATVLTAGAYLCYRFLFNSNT

[2] = target: T2, Tyrosine-protein phosphatase non-receptor type 1 (Homo sapiens) (UniProt P18031); details: CHO, 1.25 to 10 uM
T2 sequence (whole entry): T1 sequence (P18031 whole entry)

[3] = target: T2, Tyrosine-protein phosphatase non-receptor type 1 (Homo sapiens); experiment: Inhibition of PTP1B (unknown origin) expressed in CHO cells over-expressing human IR assessed as increase in insulin-mediated IR-beta phosphorylation preincubated for 2 hrs followed by insulin challenge for 10 mins by Western blotting analysis; format: cell-based
Summary of the method: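 CHO cells overexpressing human IR, grown in Ham's F-12 with 10% FBS at 37 °C, 5% CO2. Cells were serum-starved 2 h, then exposed to compound for 2 h (0.2% DMSO vehicle; 1 mM sodium orthovanadate as positive control). They were then stimulated with 10 nM insulin for 10 min. Lysates were run on 8% SDS-PAGE and immunoblotted with anti-pTyr, using β-actin as the loading control.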

[4] = target: Tyrosine-protein phosphatase non-receptor type 6 (Homo sapiens, UniProt P29350); experiment: Inhibition of SHP-1 (unknown origin)
Chain of Tyrosine-protein phosphatase non-receptor type 6 (P29350 whole entry): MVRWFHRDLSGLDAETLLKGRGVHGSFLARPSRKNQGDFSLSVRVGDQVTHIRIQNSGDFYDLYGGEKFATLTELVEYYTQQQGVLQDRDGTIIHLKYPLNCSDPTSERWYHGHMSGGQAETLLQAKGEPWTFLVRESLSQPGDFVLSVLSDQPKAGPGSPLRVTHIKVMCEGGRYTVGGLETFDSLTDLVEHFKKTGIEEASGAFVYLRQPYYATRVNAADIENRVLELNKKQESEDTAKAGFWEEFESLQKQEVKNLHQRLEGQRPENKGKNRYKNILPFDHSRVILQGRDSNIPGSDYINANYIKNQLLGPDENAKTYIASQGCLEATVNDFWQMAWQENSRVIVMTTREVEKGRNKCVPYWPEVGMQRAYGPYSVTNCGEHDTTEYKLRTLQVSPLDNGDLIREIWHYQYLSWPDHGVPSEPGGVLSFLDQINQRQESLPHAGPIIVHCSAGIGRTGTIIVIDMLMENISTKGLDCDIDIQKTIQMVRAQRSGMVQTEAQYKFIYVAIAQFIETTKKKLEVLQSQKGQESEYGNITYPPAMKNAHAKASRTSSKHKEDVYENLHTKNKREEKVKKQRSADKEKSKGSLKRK

[5] = target: T3, M-phase inducer phosphatase 2 (Homo sapiens, UniProt P30305); experiment: Inhibition of CDC25B (unknown origin)
T3 sequence (P30305 whole entry): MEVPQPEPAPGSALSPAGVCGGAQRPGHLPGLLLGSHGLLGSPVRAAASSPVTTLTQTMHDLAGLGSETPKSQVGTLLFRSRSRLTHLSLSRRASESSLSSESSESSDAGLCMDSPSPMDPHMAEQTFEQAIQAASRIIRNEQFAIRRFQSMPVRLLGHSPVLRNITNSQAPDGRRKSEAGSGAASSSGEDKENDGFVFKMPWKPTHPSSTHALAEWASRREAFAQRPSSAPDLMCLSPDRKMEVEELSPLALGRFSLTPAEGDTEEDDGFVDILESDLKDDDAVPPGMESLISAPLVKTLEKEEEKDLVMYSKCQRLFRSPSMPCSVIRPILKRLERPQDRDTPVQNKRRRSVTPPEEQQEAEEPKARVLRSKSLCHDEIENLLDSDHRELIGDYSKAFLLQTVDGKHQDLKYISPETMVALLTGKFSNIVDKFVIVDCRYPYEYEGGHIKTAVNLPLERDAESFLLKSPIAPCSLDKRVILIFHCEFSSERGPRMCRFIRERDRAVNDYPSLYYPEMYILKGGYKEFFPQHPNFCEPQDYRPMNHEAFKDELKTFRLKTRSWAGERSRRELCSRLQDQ

[6] = target: Receptor-type tyrosine-protein phosphatase F (Homo sapiens, UniProt P10586); experiment: Inhibition of LAR (unknown origin)
Chain of Receptor-type tyrosine-protein phosphatase F (P10586 whole entry): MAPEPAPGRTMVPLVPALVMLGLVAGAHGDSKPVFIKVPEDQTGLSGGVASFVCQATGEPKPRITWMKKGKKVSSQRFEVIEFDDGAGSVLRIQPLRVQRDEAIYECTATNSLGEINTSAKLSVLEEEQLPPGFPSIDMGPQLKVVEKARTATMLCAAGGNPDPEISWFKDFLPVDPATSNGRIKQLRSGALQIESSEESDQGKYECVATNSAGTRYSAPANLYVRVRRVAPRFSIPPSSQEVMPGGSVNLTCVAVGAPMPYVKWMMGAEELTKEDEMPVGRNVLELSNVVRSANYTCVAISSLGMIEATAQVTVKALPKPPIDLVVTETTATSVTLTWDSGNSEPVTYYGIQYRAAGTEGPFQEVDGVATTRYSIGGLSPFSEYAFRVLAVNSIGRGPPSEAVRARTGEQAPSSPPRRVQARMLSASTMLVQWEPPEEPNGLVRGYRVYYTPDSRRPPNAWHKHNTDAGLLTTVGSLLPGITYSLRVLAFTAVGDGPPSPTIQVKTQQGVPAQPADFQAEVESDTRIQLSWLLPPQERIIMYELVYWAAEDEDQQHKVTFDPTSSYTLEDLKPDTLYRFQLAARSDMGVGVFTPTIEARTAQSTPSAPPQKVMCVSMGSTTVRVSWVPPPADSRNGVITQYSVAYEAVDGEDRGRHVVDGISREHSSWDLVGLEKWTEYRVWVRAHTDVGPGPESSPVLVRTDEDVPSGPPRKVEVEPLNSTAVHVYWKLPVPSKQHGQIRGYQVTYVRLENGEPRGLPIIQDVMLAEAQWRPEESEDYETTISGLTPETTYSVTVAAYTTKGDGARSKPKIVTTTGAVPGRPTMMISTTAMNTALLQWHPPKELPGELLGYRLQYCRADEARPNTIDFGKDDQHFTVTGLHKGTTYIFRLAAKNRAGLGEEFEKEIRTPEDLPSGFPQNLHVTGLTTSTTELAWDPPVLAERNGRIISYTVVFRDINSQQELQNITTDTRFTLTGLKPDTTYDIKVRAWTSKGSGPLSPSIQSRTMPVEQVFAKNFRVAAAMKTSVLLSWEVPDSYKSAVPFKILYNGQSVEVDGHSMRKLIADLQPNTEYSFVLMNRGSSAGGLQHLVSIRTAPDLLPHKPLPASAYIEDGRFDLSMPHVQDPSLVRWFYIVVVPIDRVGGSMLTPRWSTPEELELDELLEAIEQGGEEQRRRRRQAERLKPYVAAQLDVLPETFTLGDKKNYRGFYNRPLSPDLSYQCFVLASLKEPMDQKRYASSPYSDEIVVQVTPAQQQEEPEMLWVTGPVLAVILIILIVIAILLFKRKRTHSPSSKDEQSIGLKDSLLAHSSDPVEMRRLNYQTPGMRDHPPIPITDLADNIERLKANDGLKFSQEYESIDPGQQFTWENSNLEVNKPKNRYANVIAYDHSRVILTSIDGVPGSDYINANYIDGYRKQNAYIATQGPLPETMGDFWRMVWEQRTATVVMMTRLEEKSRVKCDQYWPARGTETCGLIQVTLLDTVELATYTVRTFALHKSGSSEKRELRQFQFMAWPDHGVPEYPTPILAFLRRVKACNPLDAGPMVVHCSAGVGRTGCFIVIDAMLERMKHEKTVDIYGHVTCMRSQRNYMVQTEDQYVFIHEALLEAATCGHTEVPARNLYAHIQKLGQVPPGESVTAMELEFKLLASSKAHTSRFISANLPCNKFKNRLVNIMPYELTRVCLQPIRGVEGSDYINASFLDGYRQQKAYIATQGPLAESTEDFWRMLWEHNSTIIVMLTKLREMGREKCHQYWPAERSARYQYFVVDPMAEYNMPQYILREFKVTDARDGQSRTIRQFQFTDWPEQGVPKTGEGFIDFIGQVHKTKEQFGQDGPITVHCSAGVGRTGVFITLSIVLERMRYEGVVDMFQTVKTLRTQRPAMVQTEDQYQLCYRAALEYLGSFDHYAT

[7] = species: Homo sapiens; experiment: Selectivity ratio of IC50 for TCPTP (unknown origin) to IC50 for GST-tagged PTP1B (unknown origin)
[8] = target: T4, Tyrosine-protein phosphatase non-receptor type 11 (Homo sapiens, UniProt Q06124); experiment: Inhibition of SHP-2 (unknown origin)
T4 sequence (Q06124 whole entry): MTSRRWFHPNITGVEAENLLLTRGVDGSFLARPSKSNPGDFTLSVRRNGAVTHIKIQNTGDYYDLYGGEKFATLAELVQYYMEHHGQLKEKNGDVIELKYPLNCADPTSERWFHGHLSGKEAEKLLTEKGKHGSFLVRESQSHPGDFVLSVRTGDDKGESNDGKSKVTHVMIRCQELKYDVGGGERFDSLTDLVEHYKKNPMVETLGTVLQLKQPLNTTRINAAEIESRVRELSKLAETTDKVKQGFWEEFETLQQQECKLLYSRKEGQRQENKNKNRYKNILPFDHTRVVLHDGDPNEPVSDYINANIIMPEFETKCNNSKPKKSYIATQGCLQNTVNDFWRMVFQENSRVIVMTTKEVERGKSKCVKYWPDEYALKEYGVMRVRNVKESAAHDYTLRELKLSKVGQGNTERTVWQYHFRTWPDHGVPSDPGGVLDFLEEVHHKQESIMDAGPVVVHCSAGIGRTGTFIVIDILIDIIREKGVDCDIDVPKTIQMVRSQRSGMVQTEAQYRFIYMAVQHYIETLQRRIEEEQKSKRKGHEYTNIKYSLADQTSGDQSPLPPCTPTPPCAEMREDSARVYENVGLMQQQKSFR

[9] = target: T5, Tyrosine-protein phosphatase non-receptor type 2 (Homo sapiens, UniProt P17706); experiment: Inhibition of TCPTP (unknown origin)
T5 sequence (P17706 whole entry): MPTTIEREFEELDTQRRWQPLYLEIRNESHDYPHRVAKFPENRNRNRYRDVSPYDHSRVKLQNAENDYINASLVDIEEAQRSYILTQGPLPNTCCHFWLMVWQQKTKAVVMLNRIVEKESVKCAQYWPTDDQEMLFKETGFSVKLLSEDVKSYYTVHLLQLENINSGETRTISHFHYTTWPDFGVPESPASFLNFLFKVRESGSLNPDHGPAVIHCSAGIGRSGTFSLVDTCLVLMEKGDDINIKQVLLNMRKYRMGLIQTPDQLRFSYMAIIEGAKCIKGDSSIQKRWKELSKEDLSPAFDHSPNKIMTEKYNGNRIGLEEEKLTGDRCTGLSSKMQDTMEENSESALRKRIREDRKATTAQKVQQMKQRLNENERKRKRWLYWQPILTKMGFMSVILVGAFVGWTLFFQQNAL

IC50 [4]: 10.6 µM
IC50 [5]: 9.74 µM
IC50 [6]: > 20 µM
IC50 [1]: 1.12 µM
Ratio IC50 [7]: 3.6
IC50 [8]: 10.1 µM
IC50 [9]: 3.98 µM
SMILES: O=C(CCc1c[nH]c2ccccc12)N[C@@H](Cc1ccc(OCc2ccccc2)cc1)c1nc(C(=O)Nc2cc(C(=O)O)ccc2F)c(-c2ccccc2)s1

IC50 [1]: 1.18 µM
SMILES: O=C(CCc1c[nH]c2ccccc12)N[C@@H](Cc1ccc(OCc2ccccc2)cc1)c1nc(C(=O)Nc2cc(Br)ccc2C(=O)O)c(-c2ccccc2)s1

IC50 [1]: 1.62 µM
SMILES: O=C(CCc1c[nH]c2ccccc12)N[C@@H](Cc1ccc(OCc2ccccc2)cc1)c1nc(C(=O)Nc2ccc(F)c(C(=O)O)c2)c(-c2ccccc2)s1

IC50 [1]: 0.77 µM
SMILES: O=C(CCc1c[nH]c2ccccc12)N[C@@H](Cc1ccc(OCc2ccccc2)cc1)c1nc(C(=O)Nc2ccc(C(=O)O)cc2F)c(-c2ccccc2)s1

IC50 [1]: 4.18 µM
SMILES: O=C(CCc1c[nH]c2ccccc12)N[C@@H](Cc1ccc(OCc2ccccc2)cc1)c1nc(C(=O)Nc2cccc(F)c2C(=O)O)c(-c2ccccc2)s1

IC50 [4]: 7.53 µM
IC50 [5]: 7.37 µM
IC50 [6]: > 20 µM
IC50 [1]: 1.01 µM
inhibition [3]: Dose-dependent effect
Ratio IC50 [7]: 3.3
IC50 [8]: 5.3 µM
IC50 [9]: 3.38 µM
SMILES: O=C(CCc1c[nH]c2ccccc12)N[C@@H](Cc1ccc(OCc2ccccc2)cc1)c1nc(C(=O)Nc2cccc(C(=O)O)c2)c(-c2ccccc2)s1

IC50 [1]: 0.71 µM
SMILES: O=C(CCc1c[nH]c2ccccc12)N[C@@H](Cc1ccc(OCc2ccccc2)cc1)c1nc(C(=O)Nc2cc(Cl)ccc2C(=O)O)c(-c2ccccc2)s1

IC50 [1]: 2.56 µM
SMILES: O=C(CCc1c[nH]c2ccccc12)N[C@@H](Cc1ccc(OCc2ccccc2)cc1)c1nc(C(=O)Nc2ccc(C(=O)O)c(F)c2)c(-c2ccccc2)s1

IC50 [1]: 2.82 µM
SMILES: O=C(CCc1c[nH]c2ccccc12)N[C@@H](Cc1ccc(OCc2ccccc2)cc1)c1nc(C(=O)Nc2ccc(F)cc2C(=O)O)c(-c2ccccc2)s1

The remaining lines, values behind:

SMILES: C/C(=C/C(C)=C/c1nc([C@H](Cc2ccc(OCc3ccccc3)cc2)NC(=O)C2CCCCC2)sc1-c1ccccc1)C(=O)O
IC50 [1]: 10.9 µM
inhibition [2]: Active

SMILES: CCOC(=O)/C(C)=C\C(C)=C\c1csc([C@H](Cc2ccc(OCc3ccccc3)cc2)NC(=O)C2CCCCC2)n1
inhibition [3]: inactive

SMILES: O=C(CCc1c[nH]c2ccccc12)N[C@@H](Cc1ccc(OCc2ccccc2)cc1)c1nc(C(=O)Nc2ccc(Cl)c(C(=O)O)c2)c(-c2ccccc2)s1
IC50 [4]: 8.79 µM
IC50 [5]: 4.94 µM
IC50 [6]: > 20 µM
IC50 [1]: 1.42 µM
Ratio IC50 [7]: 2.4
IC50 [8]: 6.79 µM
IC50 [9]: 3.36 µM

SMILES: O=C(Nc1ccccc1C(=O)O)c1csc([C@H](Cc2ccc(OCc3ccccc3)cc2)NC(=O)C2CCCCC2)n1
IC50 [1]: 8.12 µM

SMILES: O=C(O)c1cccc(NC(=O)c2nc([C@H](Cc3ccc(OCc4ccccc4)cc3)NC(=O)C3CCCCC3)sc2-c2ccccc2)c1
IC50 [4]: 6.93 µM
IC50 [5]: 2.51 µM
IC50 [6]: > 20 µM
IC50 [1]: 1.17 µM
Ratio IC50 [7]: 3.4
IC50 [8]: 11.7 µM
IC50 [9]: 3.97 µM

SMILES: COC(=O)c1cccc(NC(=O)c2csc([C@H](Cc3ccc(OCc4ccccc4)cc3)NC(=O)C3CCCCC3)n2)c1
IC50 [1]: 10.6 µM

SMILES: C/C(=C/C(C)=C/c1csc([C@H](Cc2ccc(OCc3ccccc3)cc2)NC(=O)C2CCCCC2)n1)C(=O)O
IC50 [1]: 14.7 µM
inhibition [3]: inactive

SMILES: CCOC(=O)/C(C)=C\C(C)=C\c1nc([C@H](Cc2ccc(OCc3ccccc3)cc2)NC(=O)C2CCCCC2)sc1-c1ccccc1
IC50 [1]: 8.44 µM
inhibition [3]: inactive

SMILES: O=C(O)c1cccc(NC(=O)c2csc([C@H](Cc3ccc(OCc4ccccc4)cc3)NC(=O)C3CCCCC3)n2)c1
IC50 [1]: 6 µM

SMILES: COC(=O)c1ccc(NC(=O)c2csc([C@H](Cc3ccc(OCc4ccccc4)cc3)NC(=O)C3CCCCC3)n2)cc1
IC50 [1]: 4.42 µM

SMILES: COC(=O)c1cccc(NC(=O)c2nc([C@H](Cc3ccc(OCc4ccccc4)cc3)NC(=O)C3CCCCC3)sc2-c2ccccc2)c1
IC50 [1]: 3.79 µM

SMILES: CCOC(=O)/C(C)=C\C(C)=C\c1nc([C@H](Cc2ccc(OCc3ccccc3)cc2)NC(=O)C2CCCCC2)sc1CC(C)C
IC50 [1]: 9.54 µM
inhibition [3]: inactive

SMILES: CCOC(=O)/C(C)=C\C(C)=C\c1nc([C@H](Cc2ccc(OCc3ccccc3)cc2)NC(=O)C2CCCCC2)sc1C
IC50 [1]: 13.5 µM
inhibition [3]: inactive

SMILES: COC(=O)c1ccccc1NC(=O)c1csc([C@H](Cc2ccc(OCc3ccccc3)cc2)NC(=O)C2CCCCC2)n1
IC50 [1]: 8.79 µM

SMILES: COC(=O)c1cccc(NC(=O)c2nc([C@H](Cc3ccc(OCc4ccccc4)cc3)NC(=O)CCc3c[nH]c4ccccc34)sc2-c2ccccc2)c1
IC50 [1]: 2.68 µM

SMILES: O=C(O)c1ccc(NC(=O)c2csc([C@H](Cc3ccc(OCc4ccccc4)cc3)NC(=O)C3CCCCC3)n2)cc1
IC50 [1]: 4.88 µM

SMILES: O=C(CCc1c[nH]c2ccccc12)N[C@@H](Cc1ccc(OCc2ccccc2)cc1)c1nc(C(=O)Nc2ccccc2C(=O)O)c(-c2ccccc2)s1
IC50 [1]: 5.56 µM

SMILES: O=C(CCc1c[nH]c2ccccc12)N[C@@H](Cc1ccc(OCc2ccccc2)cc1)c1nc(C(=O)Nc2ccc(C(=O)O)cc2)c(-c2ccccc2)s1
IC50 [1]: 2.28 µM
